Values after ≈ are worked out from the molar mass of the structure shown. Active and inactive are the calls of the source. The calls are words filed in the database; no cut-off is given here.
Key:
[1] = test system: Staphylococcus epidermidis; assay: Antibacterial activity against methicillin-resistant Staphylococcus epidermidis NRS101 after 18 hrs by broth microdilution assay; type: functional; details: NRS101, 18 h
In short: (§1)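 Broth microdilution: inoculum from 0.5 McFarland suspension diluted to about 5 × 10^5 CFU/mL. Media were cation-adjusted Mueller-Hinton broth for staphylococci, brain heart infusion for E. faecium, and tryptone soya broth for E. faecalis, S. pneumoniae and L. monocytogenes.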

Staphylococcus aureus [2] = assay: Antibacterial activity against methicillin-resistant Staphylococcus aureus 2658 RCMB after 18 hrs by broth microdilution assay; type: functional; in short: as §1
Enterococcus faecalis [3] = assay: Antibacterial activity against vancomycin-resistant Enterococcus faecalis ATCC 51299 after 18 hrs by broth microdilution assay; type: functional; details: ATCC 51299, 18 h; in short: as §1
Staphylococcus aureus [4] = assay: Antibacterial activity against methicillin-sensitive Staphylococcus aureus ATCC 6538 after 18 hrs by broth microdilution assay; type: functional; details: ATCC 6538, 18 h; in short: as §1
Staphylococcus aureus [5] = assay: Antibacterial activity against methicillin-sensitive Staphylococcus aureus NRS107 after 18 hrs by broth microdilution assay; type: functional; details: NRS107, 18 h; in short: as §1
Staphylococcus aureus [6] = assay: Antibacterial activity against methicillin-resistant Staphylococcus aureus NRS119 after 18 hrs by broth microdilution assay; type: functional; details: NRS119, 18 h; in short: as §1
Staphylococcus aureus [7] = assay: Antibacterial activity against methicillin-resistant Staphylococcus aureus NRS123 USA400 after 18 hrs by broth microdilution assay; type: functional; details: NRS123 USA400, 18 h; in short: as §1
Staphylococcus aureus [8] = assay: Antibacterial activity against methicillin-resistant Staphylococcus aureus NRS384 USA300 after 18 hrs by broth microdilution assay; type: functional; details: NRS384 USA300, 18 h; in short: as §1
Staphylococcus aureus [9] = assay: Antibacterial activity against methicillin-resistant Staphylococcus aureus NRS385 after 18 hrs by broth microdilution assay; type: functional; details: NRS385, 18 h; in short: as §1
Staphylococcus aureus [10] = assay: Antibacterial activity against methicillin-resistant Staphylococcus aureus NRS386 after 18 hrs by broth microdilution assay; type: functional; details: NRS386, 18 h; in short: as §1
Staphylococcus aureus [11] = assay: Antibacterial activity against vancomycin-resistant Staphylococcus aureus VRS10 after 18 hrs by broth microdilution assay; type: functional; details: VRS10, 18 h; in short: as §1
Staphylococcus aureus [12] = assay: Antibacterial activity against vancomycin-resistant Staphylococcus aureus VRS12 after 18 hrs by broth microdilution assay; type: functional; details: VRS12, 18 h; in short: as §1
Enterococcus faecium [13] = assay: Antibacterial activity against vancomycin-resistant Enterococcus faecium ATCC 700221 after 18 hrs by broth microdilution assay; type: functional; details: ATCC 700221, 18 h; in short: as §1
Listeria monocytogenes [14] = assay: Antibacterial activity against Listeria monocytogenes ATCC 19111 after 18 hrs by broth microdilution assay; type: functional; details: ATCC 19111, 18 h
Streptococcus pneumoniae [15] = assay: Antibacterial activity against cephalosporin-resistant Streptococcus pneumoniae ATCC 51916 after 18 hrs by broth microdilution assay; type: functional; details: ATCC 51916, 18 h; in short: as §1
Streptococcus pneumoniae [16] = assay: Antibacterial activity against methicillin-resistant Streptococcus pneumoniae ATCC 700677 after 18 hrs by broth microdilution assay; type: functional; details: ATCC 700677, 18 h; in short: as §1
Staphylococcus aureus [17] = assay: Antibacterial activity against methicillin-resistant Staphylococcus aureus NRS123 USA400 assessed as reduction in bacterial burden measured over 24 hrs by time kill assay; type: functional
In short: (§2)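 Samples taken at 0, 2, 4, 6, 8, 12 and 24 h were serially diluted in PBS, plated on TSA and incubated ≥18 h for viable CFU/mL. DMSO was the negative control; two independent experiments.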

Listeria monocytogenes [18] = assay: Selectivity ratio of MBC to MIC for Listeria monocytogenes ATCC 19111; type: functional
Caco-2 = assay: Cytotoxicity against human Caco2 cells at 32 ug/ml after 2 hrs by MTS assay; type: cell-based; details: caco-2, 2 h
In short: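 Caco-2 cells grown in DMEM with 20% FBS, non-essential amino acids and penicillin-streptomycin, 37 °C, 5% CO2; exposed in triplicate to compounds (16, 32, 64 µg/mL) for 2 h; MTS added, 4 h further incubation, OD490 read; viability as percent of DMSO-treated controls; two independent experiments.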

Staphylococcus aureus [19] = assay: Bactericidal activity against methicillin-sensitive Staphylococcus aureus ATCC 6538 incubated fo 18 hrs followed by re-plating on tryptic soy agar plates at 37 degC for 18 hrs by broth microdilution assay; type: functional; details: ATCC 6538, 18 h
Staphylococcus aureus [20] = assay: Bactericidal activity against methicillin-sensitive Staphylococcus aureus NRS107 incubated fo 18 hrs followed by re-plating on tryptic soy agar plates at 37 degC for 18 hrs by broth microdilution assay; type: functional; details: NRS107, 18 h
Staphylococcus aureus [21] = assay: Bactericidal activity against methicillin-resistant Staphylococcus aureus NRS119 incubated fo 18 hrs followed by re-plating on tryptic soy agar plates at 37 degC for 18 hrs by broth microdilution assay; type: functional; details: NRS119, 18 h
Staphylococcus aureus [22] = assay: Bactericidal activity against methicillin-resistant Staphylococcus aureus NRS123 USA400 incubated fo 18 hrs followed by re-plating on tryptic soy agar plates at 37 degC for 18 hrs by broth microdilution assay; type: functional; details: NRS123 USA400, 18 h
Staphylococcus aureus [23] = assay: Bactericidal activity against methicillin-resistant Staphylococcus aureus NRS384 USA300 incubated fo 18 hrs followed by re-plating on tryptic soy agar plates at 37 degC for 18 hrs by broth microdilution assay; type: functional; details: NRS384 USA300, 18 h
Staphylococcus aureus [24] = assay: Bactericidal activity against methicillin-resistant Staphylococcus aureus NRS385 incubated fo 18 hrs followed by re-plating on tryptic soy agar plates at 37 degC for 18 hrs by broth microdilution assay; type: functional; details: NRS385, 18 h
Staphylococcus aureus [25] = assay: Bactericidal activity against methicillin-resistant Staphylococcus aureus NRS386 incubated fo 18 hrs followed by re-plating on tryptic soy agar plates at 37 degC for 18 hrs by broth microdilution assay; type: functional; details: NRS386, 18 h
Staphylococcus aureus [26] = assay: Bactericidal activity against vancomycin-resistant Staphylococcus aureus VRS10 incubated fo 18 hrs followed by re-plating on tryptic soy agar plates at 37 degC for 18 hrs by broth microdilution assay; type: functional; details: VRS10, 18 h
Staphylococcus aureus [27] = assay: Bactericidal activity against vancomycin-resistant Staphylococcus aureus VRS12 incubated fo 18 hrs followed by re-plating on tryptic soy agar plates at 37 degC for 18 hrs by broth microdilution assay; type: functional; details: VRS12, 18 h
[28] = test system: Staphylococcus epidermidis; assay: Bactericidal activity against methicillin-resistant Staphylococcus epidermidis NRS101 incubated fo 18 hrs followed by re-plating on tryptic soy agar plates at 37 degC for 18 hrs by broth microdilution assay; type: functional; details: NRS101, 18 h
Listeria monocytogenes [29] = assay: Bactericidal activity against Listeria monocytogenes ATCC 19111 incubated fo 18 hrs followed by re-plating on tryptic soy agar plates at 37 degC for 18 hrs by broth microdilution assay; type: functional; details: ATCC 19111, 18 h
Streptococcus pneumoniae [30] = assay: Bactericidal activity against cephalosporin-resistant Streptococcus pneumoniae ATCC 51916 incubated fo 18 hrs followed by re-plating on tryptic soy agar plates at 37 degC for 18 hrs by broth microdilution assay; type: functional; details: ATCC 51916, 18 h
Streptococcus pneumoniae [31] = assay: Bactericidal activity against methicillin-resistant Streptococcus pneumoniae ATCC 700677 incubated fo 18 hrs followed by re-plating on tryptic soy agar plates at 37 degC for 18 hrs by broth microdilution assay; type: functional; details: ATCC 700677, 18 h
[32] = Safety index, ratio of cytotoxicity against human Caco2 cells at 32 ug/ml after 2 hrs by MTS assay to antibacterial activity against methicillin-resistant Staphylococcus aureus; type: toxicity, cell-based; details: Caco-2 cells
Staphylococcus aureus [33] = assay: Inhibition of biofilm formation in methicillin-resistant Staphylococcus aureus NRS384 USA300 after 24 hrs by crystal violet staining-based spectrophotometric analysis
Staphylococcus aureus [34] = assay: Inhibition of biofilm formation in methicillin-resistant Staphylococcus aureus NRS384 USA300 at 1 time MIC after 24 hrs by crystal violet staining-based spectrophotometric analysis relative to control; parameters: scale not given: the % may be the effect or the level left
Staphylococcus aureus [35] = assay: Inhibition of biofilm formation in methicillin-resistant Staphylococcus aureus NRS384 USA300 at 2 times MIC after 24 hrs by crystal violet staining-based spectrophotometric analysis relative to control; parameters: scale not given: the % may be the effect or the level left
Enterococcus faecium [36] = assay: Bactericidal activity against vancomycin-resistant Enterococcus faecium ATCC 700221 incubated fo 18 hrs followed by re-plating on tryptic soy agar plates at 37 degC for 18 hrs by broth microdilution assay; details: ATCC 700221, 18 h
Staphylococcus aureus [37] = assay: Antibacterial activity against methicillin-resistant Staphylococcus aureus NRS123 USA400 assessed as reduction in bacterial growth after 2 to 4 hrs by time kill assay; type: functional, organism-based; in short: as §2
[38] = Terminal phase volume of distribution at steady state in Sprague-Dawley rat at 5 uM, iv administered as bolus dose by LC-MS/MS analysis; type: ADME, organism-based; details: in vivo, read-out: Vbeta
In short: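 Male naïve Sprague–Dawley rats (n = 3) given tail-vein IV bolus of a 5 µM solution; blood taken into EDTA-K2 over 12 h; plasma protein-precipitated with acetonitrile and measured by LC/MS/MS; parameters from two-compartmental analysis.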

Enterococcus faecalis [39] = assay: Bactericidal activity against vancomycin-resistant Enterococcus faecalis ATCC 51299 incubated fo 18 hrs followed by re-plating on tryptic soy agar plates at 37 degC for 18 hrs by broth microdilution assay; type: functional; details: ATCC 51299, 18 h
Staphylococcus aureus [40] = assay: Antibacterial activity against methicillin-resistant Staphylococcus aureus NRS123 USA400 assessed as change in MIC after 14 serial passages by broth microdilution assay

`Cc1nc(-c2ccc(C(C)(C)C)cc2)sc1-c1ccnc(NC(=N)c2cccnc2)n1` gave an MIC [1] of 64 µg/mL (≈ 149 µM), an MIC (Staphylococcus aureus [2]) of 0.78 µg/mL (≈ 1.82 µM) and an MIC (Enterococcus faecalis [3]) of 8 µg/mL (≈ 18.7 µM). It also gave an MIC (Staphylococcus aureus [4]) of 4 µg/mL (≈ 9.33 µM), an MIC (Staphylococcus aureus [5]) of 4 µg/mL (≈ 9.33 µM) and an MIC (Staphylococcus aureus [6]) of 4 µg/mL (≈ 9.33 µM). The MIC (Staphylococcus aureus [7]) was 4 µg/mL (≈ 9.33 µM), the MIC (Staphylococcus aureus [8]) was 4 µg/mL (≈ 9.33 µM) and the MIC (Staphylococcus aureus [9]) was 4 µg/mL (≈ 9.33 µM). It also gave an MIC (Staphylococcus aureus [10]) of 4 µg/mL (≈ 9.33 µM), an MIC (Staphylococcus aureus [11]) of 4 µg/mL (≈ 9.33 µM) and an MIC (Staphylococcus aureus [12]) of 4 µg/mL (≈ 9.33 µM). The MIC (Enterococcus faecium [13]) was 8 µg/mL (≈ 18.7 µM), the MIC (Listeria monocytogenes [14]) was 4 µg/mL (≈ 9.33 µM) and the MIC (Streptococcus pneumoniae [15]) was 4 µg/mL (≈ 9.33 µM). The MIC (Streptococcus pneumoniae [16]) was 4 µg/mL (≈ 9.33 µM), the Activity (Staphylococcus aureus [17]) was 2.3 log10CFU/ml and the Ratio (Listeria monocytogenes [18]) was over 3. For the same molecule, the Activity (Caco-2) was “Non-Toxic”, the MBC (Staphylococcus aureus [19]) was 4 µg/mL (≈ 9.33 µM) and the MBC (Staphylococcus aureus [20]) was 4 µg/mL (≈ 9.33 µM). For the same molecule, the MBC (Staphylococcus aureus [21]) was 4 µg/mL (≈ 9.33 µM), the MBC (Staphylococcus aureus [22]) was 4 µg/mL (≈ 9.33 µM) and the MBC (Staphylococcus aureus [23]) was 4 µg/mL (≈ 9.33 µM). It also gave an MBC (Staphylococcus aureus [24]) of 4 µg/mL (≈ 9.33 µM), an MBC (Staphylococcus aureus [25]) of 4 µg/mL (≈ 9.33 µM) and an MBC (Staphylococcus aureus [26]) of 4 µg/mL (≈ 9.33 µM). It also gave an MBC (Staphylococcus aureus [27]) of 4 µg/mL (≈ 9.33 µM), an MBC [28] of over 64 µg/mL and an MBC (Listeria monocytogenes [29]) of 64 µg/mL (≈ 149 µM). The MBC (Streptococcus pneumoniae [30]) was 8 µg/mL (≈ 18.7 µM), the MBC (Streptococcus pneumoniae [31]) was 8 µg/mL (≈ 18.7 µM) and the selectivity ratio at 2 h, 32 ug/ml [32] was 8 to 30. For the same molecule, the inhibition (Staphylococcus aureus [33]) was “Dose-dependent effect”, the Activity (Staphylococcus aureus [34]) was 45.8% and the Activity (Staphylococcus aureus [35]) was 65.2%. It also gave an MBC (Enterococcus faecium [36]) of 16 µg/mL (≈ 37.3 µM).
`Cc1nc(-c2ccc(C(C)(C)C)cc2)sc1-c1ccnc(NCCN)n1` gave an MIC (Staphylococcus aureus [2]) of 1.17 µg/mL (≈ 3.18 µM), an MIC (Enterococcus faecalis [3]) of 16 µg/mL (≈ 43.5 µM) and an MIC (Staphylococcus aureus [4]) of 4 µg/mL (≈ 10.9 µM). For the same molecule, the MIC (Staphylococcus aureus [5]) was 4 µg/mL (≈ 10.9 µM), the MIC (Streptococcus pneumoniae [16]) was 2 µg/mL (≈ 5.44 µM) and the Activity (Staphylococcus aureus [37]) was “Active”. For the same molecule, the Activity (Caco-2) was “Non-Toxic”, the Vd at 5 µM [38] was 16.4 L and the MBC (Enterococcus faecalis [39]) was 16 µg/mL (≈ 43.5 µM). It also gave an MBC (Streptococcus pneumoniae [30]) of 16 µg/mL (≈ 43.5 µM), an MBC (Streptococcus pneumoniae [31]) of 16 µg/mL (≈ 43.5 µM) and a selectivity ratio at 2 h, 32 ug/ml [32] of 8 to 30. The inhibition (Staphylococcus aureus [33]) was “Dose-dependent effect”, the Ratio (Staphylococcus aureus [40]) was 1 and the Activity (Staphylococcus aureus [34]) was 28%. The Activity (Staphylococcus aureus [35]) was 64% and the MBC (Enterococcus faecium [36]) was 8 µg/mL (≈ 21.8 µM).

Reference: ChEMBL document CHEMBL4229382, “Phenylthiazoles with tert-Butyl side chain: Metabolically stable with anti-biofilm activity” (Eur J Med Chem, 2018)
